# Reference: article PMC3068223 (Biochemistry, 2011)
# What was measured:
# Format in all cases: biochemical
# MOM-bound rat MAO A [1] = molecular target: T1, MOM-bound rat MAO A (Rattus norvegicus, UniProt P21396); experiment: Protease treatment of yeast recombinant MOM-bound rat MAO A; settings: protease:protein 1:5 (w/w), room temperature
# T1 sequence (P21396 1-526): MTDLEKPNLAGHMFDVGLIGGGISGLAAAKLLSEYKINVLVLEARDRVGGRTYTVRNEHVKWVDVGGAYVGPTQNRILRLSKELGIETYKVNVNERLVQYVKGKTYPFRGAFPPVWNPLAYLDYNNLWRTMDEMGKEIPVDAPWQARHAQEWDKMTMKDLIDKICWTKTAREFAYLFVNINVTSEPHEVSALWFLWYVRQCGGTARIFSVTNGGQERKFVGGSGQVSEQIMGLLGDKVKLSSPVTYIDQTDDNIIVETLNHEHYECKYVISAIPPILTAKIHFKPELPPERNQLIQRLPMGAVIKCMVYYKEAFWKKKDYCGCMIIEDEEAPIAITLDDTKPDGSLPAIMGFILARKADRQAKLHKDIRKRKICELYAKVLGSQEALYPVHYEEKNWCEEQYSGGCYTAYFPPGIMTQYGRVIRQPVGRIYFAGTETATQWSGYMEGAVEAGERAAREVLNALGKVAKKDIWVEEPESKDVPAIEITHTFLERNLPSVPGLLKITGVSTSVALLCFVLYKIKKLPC
# How it was run: (§1)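 Rat MAO A or MAO B was expressed in Pichia pastoris KM71. Outer membranes were isolated by osmotic shock, mild sonication and a 30–55% sucrose gradient. Membranes were incubated at room temperature with trypsin or β-chymotrypsin at a 1:5 (w/w) protease:protein ratio. Timed samples were quenched with 1 mM PMSF (final). Residual activity was measured spectrophotometrically as product formation at 25°C.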
# MOM-bound rat MAO B [2] = molecular target: T2, MOM-bound rat MAO B (Rattus norvegicus, UniProt P19643); experiment: Protease treatment of yeast recombinant MOM-bound rat MAO B; settings: protease:protein 1:5 (w/w), room temperature
# T2 sequence (P19643 1-520): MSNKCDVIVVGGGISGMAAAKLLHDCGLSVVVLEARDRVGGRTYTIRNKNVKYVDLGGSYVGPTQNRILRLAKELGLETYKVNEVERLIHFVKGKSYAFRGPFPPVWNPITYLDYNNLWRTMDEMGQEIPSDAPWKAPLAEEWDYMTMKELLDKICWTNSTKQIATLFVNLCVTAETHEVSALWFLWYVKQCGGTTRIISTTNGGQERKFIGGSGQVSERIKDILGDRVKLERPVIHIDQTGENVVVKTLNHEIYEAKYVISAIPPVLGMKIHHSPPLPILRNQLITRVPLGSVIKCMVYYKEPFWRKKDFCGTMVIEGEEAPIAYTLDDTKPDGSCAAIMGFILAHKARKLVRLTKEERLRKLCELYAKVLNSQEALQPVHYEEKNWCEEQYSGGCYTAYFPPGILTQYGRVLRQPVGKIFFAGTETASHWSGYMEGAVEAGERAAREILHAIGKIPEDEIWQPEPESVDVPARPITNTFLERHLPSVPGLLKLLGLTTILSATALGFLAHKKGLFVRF
# How it was run: as §1
# MAO A = molecular target: T3, MAO A (Rattus norvegicus, UniProt P21396); experiment: Protease treatment of rat liver mitochondria, MAO A activity; settings: protease:protein 1:5 (w/w), room temperature
# T3 sequence (P21396 1-526): T1 sequence (P21396 1-526)
# How it was run: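 Rat liver mitochondria were isolated from a perfused Sprague-Dawley rat liver and purified on 30% Percoll. They were incubated at room temperature with trypsin at a 1:5 (w/w) protease:protein ratio. Samples taken over time were quenched with 1 mM PMSF (final). MAO A activity was measured polarographically as O2 uptake with serotonin in 50 mM potassium phosphate, pH 7.5, at 25°C.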
# purified rat MAO A = molecular target: T4, purified rat MAO A (Rattus norvegicus, UniProt P21396); experiment: Rate of inactivation of purified rat MAO A; settings: apparent pseudo-first order, 1 mM inhibitor, room temperature
# T4 sequence (P21396 1-526): T1 sequence (P21396 1-526)
# How it was run: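 Recombinant rat MAO A was purified from Pichia pastoris KM71, with d-amphetamine removed before kinetics. The enzyme was incubated with 1 mM test compound at room temperature, with an uninhibited control. Activity loss over time was measured spectrophotometrically with kynuramine in 50 mM potassium phosphate, pH 7.5, 0.5% reduced Triton X-100, at 25°C. Pseudo-first-order rate constants came from exponential decay fits.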
# MOM-bound rat MAO A [3] = molecular target: T1, MOM-bound rat MAO A; experiment: Rate of inactivation of MOM-bound recombinant rat MAO A; settings: apparent pseudo-first order, 1 mM inhibitor, room temperature
# How it was run: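 Outer-membrane-bound rat MAO A came from Pichia pastoris KM71 mitochondria, isolated by osmotic shock, sonication and sucrose gradient. Membranes were incubated with 1 mM test compound at room temperature, with an uninhibited control. Remaining activity over time was followed spectrophotometrically at 25°C. Apparent pseudo-first-order rate constants were obtained from exponential fits of activity decay.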
# purified rat MAO B = molecular target: T5, purified rat MAO B (Rattus norvegicus, UniProt P19643); experiment: Rate of inactivation of purified rat MAO B; settings: apparent pseudo-first order, 1 mM inhibitor, room temperature
# T5 sequence (P19643 1-520): T2 sequence (P19643 1-520)
# MOM-bound rat MAO B [4] = molecular target: T2, MOM-bound rat MAO B; experiment: Rate of inactivation of MOM-bound recombinant rat MAO B; settings: apparent pseudo-first order, 1 mM inhibitor, room temperature
# rat MAO A = molecular target: T6, rat MAO A (Rattus norvegicus, UniProt P21396); experiment: Inhibition of recombinant rat MAO A in P. pastoris mitochondria; settings: intact yeast mitochondria
# T6 sequence (P21396 1-526): T1 sequence (P21396 1-526)
# rat MAO B = molecular target: T7, rat MAO B (Rattus norvegicus, UniProt P19643); experiment: Inhibition of recombinant rat MAO B in P. pastoris mitochondria; settings: intact yeast mitochondria
# T7 sequence (P19643 1-520): T2 sequence (P19643 1-520)
inactivation of yeast recombinant MOM-bound rat MAO A by protease (MOM-bound rat MAO A [1]),inactivation of yeast recombinant MOM-bound rat MAO B by protease (MOM-bound rat MAO B [2]),MAO A activity lost (MAO A) [%],k (inactivation) MAO A (Purified) (purified rat MAO A) [s⁻¹],k (inactivation) MAO A (MOM) (MOM-bound rat MAO A [3]) [s⁻¹],k (inactivation) MAO B (Purified) (purified rat MAO B),k (inactivation) MAO B (MOM) (MOM-bound rat MAO B [4]),Compound,inhibition of rat MAO A in intact mitochondria (rat MAO A),inhibition of rat MAO B in intact mitochondria (rat MAO B)
sensitive to trypsin,no observable inactivation,> 90,–,–,–,–,trypsin,–,–
–,–,–,9.4 ± 1.1,44.8 ± 6.2,too fast to measure,too fast to measure,"C#CCN(C)Cc1ccccc1 [Pargyline, pargyline]",functions as an inhibitor with either enzyme,functions as an inhibitor with either enzyme
